Rows were chosen to be rich in hits. Some 1.9% of all compounds tested hit in one or more screens of this group.
MT stabilize HCS: microtubule stabilizers in HeLa cells, primary screen, imaging, high-content imaging | 200,000 compounds, 0.83% hits | % tubulin-high responders, % at 10 µM | HeLa tubulin immunostaining HCS, 24 h; share of cells brighter than vehicle mean+2SD;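 active = plate Z-score above 3 for both tubulin-high and condensed-nucleus cell shares, with cell loss under 80%, at 10 µM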;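 also: anti alpha tubulin signal scored within the nucleus-defined area of each cell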
b-catenin transl: modulators of beta-catenin nuclear translocation, primary screen, imaging, HeLa cells, immunofluorescence, high-content; nuclear translocation activity, % at 5 µM; 190,000 compounds, 0.3% hits; AID 1665, 2009;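 active = nuclear translocation activity above 50% at 5 µM, with a well cell count of 50 or more; inconclusive = wells under 50 cells across six images, flagged as toxic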;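 also: per-cell ratio of nuclear to cytoplasmic median beta-catenin stain intensity; plate controls were DMSO negative control for no effect and GSK-3 inhibitor IX positive control for full effect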
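Assay system: human HeLa cells, native beta-catenin; doses: 5 µM primary, 0.02–20 µM confirmation; incubation: compound treatment 24 h, 37°C, 5% CO2; technique: fluorescence imaging of beta-catenin antibody stain plus DAPI; measure: % activation, nuclear-to-cytoplasmic median beta-catenin signal ratio per cell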
Autophagy mod: autophagy modulators in MEF cells, primary screen, imaging, high-content, MEF GFP-LC3; MEF GFP-LC3 puncta imaging; test concentration mostly 10 µM; calls only at 10 µM (by protocol); 190,000 compounds, 0.98% hits;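 active = percentage of spot-positive cells more than 3 SD above its plate mean, without a fluorescence outlier flag or 80% toxicity; inconclusive = no clear call, values can overlap the other calls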;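 also: spot-positive cell cutoff set from DMSO-treated cells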
Insulin prom up: insulin promoter activators in MIN6 cells, imaging, high-content screening, mouse beta cells; MIN6 insulin promoter-GFP reporter; stronger effect = higher value; z-score at 5 µM; 190,000 compounds, 0.3% hits; AID 1625, 2009;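 active = z-score above 3 at 5 µM with at least 500 cells counted in the well; inconclusive = wells under 500 cells, flagged as cytotoxic or low count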
* marks the source's active call; other numbers are inactive results; i = inactive; u = inconclusive; x = not tested or not shown; + = active, no number.

SMILES	MT stabilize HCS	b-catenin transl	Autophagy mod	Insulin prom up
COc1cc(C(C[N+](=O)[O-])c2c(C)[nH]c3ccccc23)ccc1O (stereo not drawn)	2.1	-4.0	+	0.38
COc1cc(NC(=S)NC2CC(C)(C)NC(C)(C)C2)c(OC)cc1Cl	4.9	-2.9	i	-0.25
CCOC(=O)C1=C(C)N=c2s/c(=C\c3ccc(OC(C)=O)cc3)c(=O)n2C1/C=C/c1ccccc1 (stereo not drawn)	2.9	-1.5	i	0.07
C=CCSc1nc2c(cnn2-c2ccccc2)c(=O)n1N	x	-0.9	x	0.27
CCNc1ccc(Br)cc(C(=O)/C=C/c2ccc(Cl)cc2)c1=O	15.6*	-1.7	i	1.07
COc1cc(/C=C/C(=O)OCC(=O)NC(=O)NC23CC4CC(CC(C4)C2)C3)ccc1OCC#N	0.9	-5.4	i	-0.17
O=C(NC1CCCCC1)N1CCC(c2nc(-c3ccc(S(=O)(=O)N4CCCC4)cc3)no2)CC1	35.1*	0.9	i	0.43
CCCN(CCC)C(=O)CC(c1ccccc1)c1cc(Br)ccc1O (stereo not drawn)	1.5	-2.0	i	0.21
CN(Cc1cccs1)C(=O)Cn1cnc2ccccc2c1=O	2.1	-1.0	+	x
COc1ccc(Cl)c(N2CCN(CCCNC(=O)Nc3ccc(C)cc3)CC2)c1	3.9	-0.9	+	-1.09
COc1cccc(C2(CSc3nnc(-c4cc(OC)c(OC)c(OC)c4)o3)OCCO2)c1	3.0	3.0	i	-1.11
N#C/C(=C/c1ccc(N2CCCCCC2)o1)c1cccc(F)c1	2.0	-0.5	+	x
CCOC(=O)c1ccccc1NS(=O)(=O)c1ccc(C)cc1	26.2*	x	i	-0.1
CCN(CC(=O)Nc1ccccc1OC)CC(=O)Nc1ccccc1-c1ccccc1	20.0*	-1.7	i	0.25
Cn1cccc1Cc1nnc(SCC(=O)Nc2cccc(F)c2)n1CCc1ccccc1	5.2	-2.0	+	1.47
COc1ccc(-c2csc(N3C(=O)C4C5c6ccccc6C(c6ccccc65)C4C3=O)n2)cc1 (stereo not drawn)	2.1	-0.9	i	0.99
COc1ccc(Nc2nc(-c3sc(NC(C)=O)nc3C)cs2)cc1	22.6*	x	i	-0.22
Cc1ccc(Cn2c(=N)n(CC(O)COc3ccccc3)c3ccccc32)cc1 (stereo not drawn)	2.4	x	+	u
Cn1c(=O)[nH]c(=O)c2c1nc(N1CCOCC1)n2CCSc1nnnn1-c1ccccc1	x	0.2	x	0.55
CC1(C)CC(=O)C2=C(C1)NC(=O)CC2c1cc(F)ccc1F (stereo not drawn)	1.2	-0.1	i	-0.86
COc1ccc(-c2nnnn2-c2ccccc2OC)cc1	19.9*	1.6	i	0.28
Cn1c(=O)cc(NCCc2ccccc2)[nH]c1=O	26.3*	x	i	-0.23
CCOC(=O)N1CCC(NC(=O)c2cc3c(-c4cccc(OC)c4)nn(C)c3s2)CC1	7.7*	-0.4	i	-1.3
Cc1ccc(NC2Sc3ccccc3NC2=O)cc1 (stereo not drawn)	6.0	-0.5	i	1.47
CCNc1ccc(Br)cc(C(=O)/C=C/c2c(Cl)cccc2Cl)c1=O	38.5	7.0	+	u
SMILES	MT stabilize HCS	b-catenin transl	Autophagy mod	Insulin prom up
O=C(COc1ccccc1-c1ccccc1)N/N=C/c1ccccn1	4.9	-2.1	i	0.52
O=C(NC1CCCCCC1)c1cccs1	1.7	x	i	x
COC(=O)CN1C(=O)C(O)(CC(=O)c2ccc(C)o2)c2ccccc21 (stereo not drawn)	3.1	0.3	i	0.55
O=C1Nc2ccc(Br)cc2C12NNc1ccccc1O2 (stereo not drawn)	4.7	3.6	+	14.4*
COc1ccc(N(C)S(=O)(=O)c2cccc3cccnc23)c(OC)c1	54.8*	56.4*	i	-0.51
c1ccc(-c2ccc(C3=Nn4c(nnc4-c4cc(-c5ccccc5)n[nH]4)SC3)cc2)cc1	3.9	0.0	i	-1.45
Cc1ccc(S(=O)(=O)Nc2ccc(O)c3ncccc23)cc1	10.3	58.5*	i	-1.38
Clc1ccc2c(c1)C(C1=NCCN1)c1ccccc1CS2 (stereo not drawn)	24.1*	x	i	-0.4
Cc1ccc(C(=O)N2CCN(c3cccc(Cl)c3)CC2)cc1C	23.7*	18.7	i	0.73
Cc1sc2nc(C(C)C)nc(SCC(=O)N3c4ccccc4CC3C)c2c1C (stereo not drawn)	4.9	-0.2	+	-0.73
COc1ccc(-n2c(Cc3cccn3C)nnc2SCC(=O)NCc2ccccc2Cl)cc1	3.9	-0.1	+	-0.86
